According to article PMC5049450 (Journal of Clinical Pharmacology, 2015):
Like-named read-outs stand apart in the source and are kept apart here.

Columns and labels:
[1] = assay type: in vivo, human; set-up: AUC∞, unbound buparlisib GMR (90%CI) / Cmax, total buparlisib GMR (90%CI) / Cmax, unbound buparlisib GMR (90%CI): unit not given beside the values; conditions: for increase in Cmax compared with normal hepatic function / increase in buparlisib exposure (AUC∞) compared with normal hepatic function: total buparlisib
Procedure, shortened: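 After a single oral dose following an overnight fast, K3EDTA blood was drawn predose and at 0.5–336 h. Samples were centrifuged at 1500 g for 10 min at 3–5 °C and plasma stored at –70 °C. Plasma levels were measured by validated LC-MS/MS after solid-phase extraction with a stable-labelled internal standard. Parameters were derived by noncompartmental analysis and compared by ANOVA of log-transformed values, with hepatic function as the fixed effect.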

Safety assessment = assay type: in vivo, human
Procedure, shortened: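 Noncancer Child–Pugh mild, moderate or severe hepatic impairment subjects (6 per group) and 13 healthy controls received one oral test-compound dose after an overnight fast. Safety was monitored throughout through adverse events, clinical laboratory tests, ECGs and physical examinations. Adverse events were graded by NCI-CTCAE v4.03 and relationship to drug was recorded. Safety follow-up was on day 31.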

CYP3A = conditions: phase‐1 oxidative metabolism; cited from earlier work
[2] = healthy volunteers, cited from earlier work
[3] = rats; cited from earlier work
plasma protein = conditions: across species; independent of drug concentration; cited from earlier work
[4] = patients with advanced solid tumors, cited from earlier work
[5] = cited from earlier work
[6] = increased solubility at low pH; cited from earlier work
[7] = cited from earlier work; remark: listed apart in the source
[8] = linear regression, severe hepatic impairment relative to control group (1.6 vs 1.0), not statistically significant
[9] = linear regression, severe hepatic impairment relative to control group (29.7 g/L vs 45.2 g/L), not statistically significant
[10] = mild hepatic impairment versus normal hepatic function group, 30 mg
[11] = moderate hepatic impairment versus normal hepatic function group, 30 mg
[12] = moderate‐hepatic‐function group
[13] = coadministration with ritonavir

For `Nc1cc(C(F)(F)F)c(-c2cc(N3CCOCC3)nc(N3CCOCC3)n2)cn1` [buparlisib], the AUC(0-inf) ([1]; human, plasma, po, 30 mg, AUC∞, geometric mean (CV%), single oral 30 mg, fasted, normal hepatic function (n = 13)) was 6.01 µg·h/mL, the Cmax ([1]; human, plasma, po, 30 mg, Cmax, geometric mean (CV%), single oral 30 mg, fasted, normal hepatic function (n = 13)) was 0.221 µg/mL and the half-life ([1]; human, plasma, po, 30 mg, T1/2, geometric mean (CV%), single oral 30 mg, fasted, normal hepatic function (n = 13)) was 53 h. For the same compound, the Tmax ([1]; human, plasma, po, 30 mg, Tmax, median (range), single oral 30 mg, fasted, normal hepatic function (n = 13)) was 1 h, the Vd/F ([1]; human, plasma, po, 30 mg, Vz/F, geometric mean (CV%), single oral 30 mg, fasted, normal hepatic function (n = 13)) was 381 L and the “increase in AUC∞ associated with higher (52%) INR” value [1, 8] was 15%. For the same compound, the “increase in Cmax associated with higher (52%) INR” value [1, 8] was 11%, the “increase in AUC∞ associated with lower (34%) baseline albumin level” value [1, 9] was 26% and the “increase in Cmax associated with lower (34%) baseline albumin level” value [1, 9] was 15%. The “AUC∞, unbound buparlisib GMR (90%CI)” value [1, 10] was 1.17 (0.84, 1.64), the “Cmax, total buparlisib GMR (90%CI)” value [1, 10] was 1.26 (1.00, 1.58) and the “Cmax, unbound buparlisib GMR (90%CI)” value [1, 10] was 1.28 (0.99, 1.64). The “increase in Cmax compared with normal hepatic function” value ([1]; mild hepatic impairment) was 26%, the “increase in buparlisib exposure (AUC∞) compared with normal hepatic function” value ([1]; mild hepatic impairment) was 16% and the “AUC∞, unbound buparlisib GMR (90%CI)” value [1, 11] was 1.18 (0.84, 1.65). The “Cmax, total buparlisib GMR (90%CI)” value [1, 11] was 1.08 (0.87, 1.36), the “Cmax, unbound buparlisib GMR (90%CI)” value [1, 11] was 1.12 (0.87, 1.44) and the “increase in Cmax compared with normal hepatic function” value ([1]; moderate hepatic impairment) was 8%. For the same compound, the “increase in buparlisib exposure (AUC∞) compared with normal hepatic function” value ([1]; moderate hepatic impairment) was 14%, the “Cmax, total buparlisib GMR (90%CI)” value ([1]; severe hepatic impairment versus normal hepatic function group, 30 mg) was 1.45 (1.15, 1.81) and the “increase in Cmax compared with normal hepatic function” value ([1]; severe hepatic impairment) was 45%. For the same compound, the “increase in buparlisib exposure (AUC∞) compared with normal hepatic function” value ([1]; severe hepatic impairment) was 20%, the “CL/F, geometric mean (CV%)” value ([1]; single oral 30 mg, fasted, mild hepatic impairment, Child–Pugh A (n = 6)) was 4.3 (46) L/h and the “CL/F, geometric mean (CV%)” value ([1]; single oral 30 mg, fasted, moderate hepatic impairment, Child–Pugh B (n = 6)) was 4.4 (62) L/h. For the same compound, the “CL/F, geometric mean (CV%)” value ([1]; single oral 30 mg, fasted, normal hepatic function (n = 13)) was 5.0 (37) L/h, the “CL/F, geometric mean (CV%)” value ([1]; single oral 30 mg, fasted, severe hepatic impairment, Child–Pugh C (n = 6)) was 4.2 (41) L/h and the “secondary absorption peak, time postdose” value ([1]; single oral 30 mg, subjects with or without hepatic impairment) was “approximately 24 hours”. For the same compound, the “subjects with QTcF >450 milliseconds” value (Safety assessment; all subjects) was “Eight subjects”, the “subjects with QTcF increase of >30 milliseconds from baseline” value (“subjects with QTcF increase” below) (Safety assessment; all subjects) was “Six subjects” and the “subjects with QTcF increase” value (Safety assessment; mild‐hepatic‐function group) was 2. The “subjects reporting treatment‐related AEs” value (Safety assessment; moderate hepatic impairment, grade‐1 prolonged QTcF, grade‐1 hypertension) was 2 subjects, the “subjects with QTcF >450 milliseconds” value (Safety assessment; [12]) was 4 and the “subjects with QTcF increase” value (Safety assessment; [12]) was 2. For the same compound, the “subjects reporting treatment‐related AEs” value (Safety assessment; normal hepatic function, grade‐1 dizziness, grade‐1 dermatitis acneiform) was 2 subjects, the “subjects with QTcF increase” value (Safety assessment; normal‐hepatic‐function group) was 2 and the “subjects reporting treatment‐related AEs” value (Safety assessment; severe hepatic impairment, grade‐2 thrombocytopenia) was 1 subject. For the same compound, the “subjects with QTcF >450 milliseconds” value (Safety assessment; severe‐hepatic‐function group) was 4, the “deaths during the study” value (Safety assessment; single oral 30 mg, all subjects (N = 31)) was “no deaths” and the tolerability (Safety assessment; single oral 30‐mg dose, subjects with and without hepatic impairment) was “well tolerated”. The “estimated fraction metabolized by CYP3A” value (CYP3A) was over 0.9, the apparent clearance ([2]; buparlisib with ritonavir) was 3.27 L/h and the “elimination half‐life (T1/2)” value ([2]; buparlisib with ritonavir) was 71.6 h. For the same compound, the apparent clearance ([2]; buparlisib without ritonavir) was 5.37 L/h, the “elimination half‐life (T1/2)” value ([2]; buparlisib without ritonavir) was 53.3 h and the “increase in Cmax geometric mean ratio” value [2, 13] was 19%. For the same compound, the “increase in buparlisib exposure (AUC∞)” value [2, 13] was 73%, the dose eliminated renally [3] was 20–30% and the plasma protein binding (plasma protein) was 79–85%. For the same compound, the “increases in Cmax and AUC0–24 with dose” value ([4]; following multiple doses) was “approximately dose‐proportional”, the “time of maximum plasma concentrations postdose” value [4] was 1 to 4 h and the permeability [5] was “highly permeable”. For the same compound, the solubility [6] was “soluble” and the maximum tolerated dose [7] was 100 mg/day.
